The nature of data set [1]: Size exclusion chromatography of hTLX.
For data set [2], the target named is hTLX (construct of the size exclusion chromatography not stated) (human) (UniProt Q9Y466). As to the kind of experiment: SEC.
The subject of data set [3] is Gal4 transcriptional activity. As to the kind of experiment: Gal4 reporter repression assay with Gal4-fused receptor LBDs. The settings on record: Gal4-fused receptor LBD, cell reporter assay, AD293 cells. The format is cell-based. The gist of the method:
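AD293 cells were cotransfected with Gal4-DBD fusions of the hTLX LBD (residues 182–385; H12 deletion residues 182–371) or the dTLX LBD (residues 229–472), wild type or mutant, plus a luciferase reporter. Repression fold is RLU with Gal4 alone relative to RLU with the Gal4-receptor fusion. Expression was checked by anti-Gal4 Western blot. Values are SD, n = 3, with at least two repeats, and groups were compared by two-tailed Student's t-test.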

Data set [4] has as its system SHP full-length (NP_035980). As to the kind of experiment: Coimmunoprecipitation with SHP. The format is binding, mouse. The note with it: Co-IP, Flag/HA fusions, Western blot.

hTLX: human TLX (NP_003260): in data set [1], the “Oligomeric state in solution” value is “formed a dimer in solution”.
As for “hTLX (construct of the size exclusion chromatography not stated) (from UniProt Q9Y466-1 1-385) (natural protein)”, the stoichiometry N in data set [2] came to 2.

B1: COUP-TF2∆H12: human COUP-TF2 residues 76–258, helix H12 deleted (protein, UniProt P24468 76-258, looked up, fragment)
chain: HIECVVCGDKSSGKHYGQFTCEGCKSFFKRSVRRNLSYTCRANRNCPIDQHHRNQCQYCRLKKCLKVGMRREAVQRGRMPPTQPTHGQFALTNGDPLNCHSYLSGYISLLLRAEPYPTSRFGSQCMQPNNIMGIENICELAARMLFSAVEWARNIPFFPDLQITDQVALLRLTWSELFVLNAA
modifications: ligand-binding domain, H12 deleted
As for B1, the “Repressor activity (in words)” value in data set [3] is recorded as “compromised its repressor activity”.

B2: Atrophin-2: Atrophin-2 (NP_001036046, residues 1087–1566) (protein)
chain: AAKASSSAHEGRLSDPQLSGPGHMRPSFEPPPTTIAAVPPYIGPDTPALRTLSEYARPHVMSPTNRNHPFYMPLNPTDPLLAYHMPGLYNVDPTIRERELREREIREREIRERELRERMKPGFEVKPPELDPLHPATN
modifications: left off: Gal4 DNA-binding domain, end not stated, kept
Turning to B2, the “Interaction with SHP” value in data set [4] was “able to interact”.

The values above are taken from PMC4335298 (Genes & Development, 2015).
